Among the data in ChEMBL document CHEMBL1158349, “Synthesis and antimicrobial evaluation of 1-(benzofuran-2-yl)-4-nitro-3-arylbutan-1-ones and 3-(benzofuran-2-yl)-4,5-dihydro-5-aryl-1-[4-(aryl)-1,3-thiazol-2-yl]-1H-pyrazoles” (2009) are zone of inhibition values, retold here.

What all share (format): functional
Holding throughout (conditions): read-out: DIZ

One experiment concerns Staphylococcus aureus. The experiment is described as follows: Antibacterial activity against Staphylococcus aureus at 100 ug after 24 hrs by agar disc-diffusion method. Summed up:
(§1)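 Agar disc-diffusion on nutrient agar. Sterile 6 mm filter-paper discs moistened with the test compound in DMSO were placed on plates seeded separately with each bacterium. Amoxicillin was the reference drug. Plates were incubated at 37 °C, and the growth-inhibition zone diameter was measured after 24 h.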
For orientation: Agar diffusion results depend on both activity and mobility in agar.

Another experiment deals with Bacillus subtilis. The experiment is described as follows: Antibacterial activity against Bacillus subtilis at 100 ug after 24 hrs by agar disc-diffusion method. A digest of the protocol: as §1
A further experiment deals with Escherichia coli. The experiment is described as follows: Antibacterial activity against Escherichia coli at 100 ug after 24 hrs by agar disc-diffusion method. A digest of the protocol: as §1
The next experiment deals with Candida albicans. Nature of the experiment: Antifungal activity against Candida albicans at 100 ug after 48 hrs by agar disc-diffusion method. A digest of the protocol: (§2)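 Disc diffusion on nutrient agar. Plates were inoculated separately with each fungus, then 6 mm paper discs wetted with the compound solution in DMSO were applied. Fluconazole was the reference drug. Plates were incubated at 37 °C, and inhibition-zone diameters were read after 48 h.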

For the next experiment, the system named is Aspergillus niger. The experiment is described as follows: Antifungal activity against Aspergillus niger at 100 ug after 48 hrs by agar disc-diffusion method. Summed up: as §2

For `c1ccc(-c2csc(N3N=C(c4cc5ccccc5o4)CC3c3ccccc3)n2)cc1` (stereo not given), the zone of inhibition at 100 µg/disc with Staphylococcus aureus was determined as 17 mm; in the experiment on Bacillus subtilis it was 0 mm; in the experiment with Escherichia coli, 25 mm; in the experiment with Candida albicans, 0 mm; with Aspergillus niger it was 0 mm.

On to `O=C(CC(C[N+](=O)[O-])c1ccccc1)c1cc2ccccc2o1` (stereo not given), for which the zone of inhibition at 100 µg/disc came to 0 mm with Staphylococcus aureus; 0 mm in the experiment on Bacillus subtilis; 12 mm in the experiment with Escherichia coli; 30 mm in the experiment with Candida albicans; 0 mm in the experiment with Aspergillus niger.

As for `Clc1ccc(C2CC(c3cc4ccccc4o3)=NN2c2nc(-c3ccccc3)cs2)cc1` (stereo not given), the zone of inhibition at 100 µg/disc turned out to be 0 mm in the experiment with Staphylococcus aureus; 0 mm in the experiment on Bacillus subtilis; 12 mm with Escherichia coli; 25 mm in the experiment on Candida albicans; 15 mm in the experiment with Aspergillus niger.

Consider `Brc1ccc(-c2csc(N3N=C(c4cc5ccccc5o4)CC3c3ccccc3)n2)cc1` (stereo not given), for which the zone of inhibition at 100 µg/disc in the experiment on Staphylococcus aureus, with Bacillus subtilis, in the experiment on Escherichia coli, in the experiment with Candida albicans and in the experiment on Aspergillus niger was 0 mm in each case.

`NC(=S)N1N=C(c2cc3ccccc3o2)CC1c1ccc(Cl)cc1` (stereo not given): the zone of inhibition at 100 µg/disc was 0 mm in the experiment on Staphylococcus aureus; 12 mm in the experiment with Bacillus subtilis; 15 mm in the experiment on Escherichia coli; 0 mm with Candida albicans; 15 mm in the experiment on Aspergillus niger.

Turning to `NC(=S)N1N=C(c2cc3ccccc3o2)CC1c1ccccc1` (stereo not given), the zone of inhibition at 100 µg/disc in the experiment on Staphylococcus aureus came to 0 mm; in the experiment with Bacillus subtilis it was 0 mm; in the experiment on Escherichia coli it was 0 mm; in the experiment with Candida albicans it was 5 mm; with Aspergillus niger, 0 mm.

In the case of `O=C(CC(C[N+](=O)[O-])c1ccc(Cl)cc1)c1cc2ccccc2o1` (stereo not given), the zone of inhibition at 100 µg/disc with Staphylococcus aureus came to 0 mm; in the experiment with Bacillus subtilis, 0 mm; in the experiment on Escherichia coli it was 12 mm; in the experiment on Candida albicans it was 20 mm; with Aspergillus niger, 15 mm.

Take `Clc1ccc(C2CC(c3cc4ccccc4o3)=NN2c2nc(-c3ccc(Br)cc3)cs2)cc1` (stereo not given): the zone of inhibition at 100 µg/disc was found to be 0 mm in the experiment on Staphylococcus aureus; 0 mm with Bacillus subtilis; 0 mm in the experiment on Escherichia coli; 25 mm in the experiment with Candida albicans; 0 mm with Aspergillus niger.

`OC(Cn1cncn1)(Cn1cncn1)c1ccc(F)cc1F` [FLUCONAZOLE]: the zone of inhibition at 100 µg/disc in the experiment with Candida albicans and in the experiment on Aspergillus niger was 20 mm throughout.

As to `CC1(C)S[C@@H]2[C@H](NC(=O)[C@H](N)c3ccc(O)cc3)C(=O)N2[C@H]1C(=O)O` [AMOXICILLIN], the zone of inhibition at 100 µg/disc in the experiment with Staphylococcus aureus, in the experiment on Bacillus subtilis and with Escherichia coli was 20 mm each time.

In the case of `COc1ccc(C(CC(=O)c2cc3ccccc3o2)C[N+](=O)[O-])cc1` (stereo not given), the zone of inhibition at 100 µg/disc with Staphylococcus aureus was found to be 0 mm; in the experiment on Bacillus subtilis, 0 mm; in the experiment on Escherichia coli, 12 mm; in the experiment with Candida albicans, 25 mm; with Aspergillus niger, 0 mm.
